Screening results as filed in PubChem BioAssay.
p97 inhibitor – inhibitors of human p97 ATPase | 220,000 tested, 0.42% active | inhibition, % at 8 µM | recombinant p97 ATPase, Kinase-Glo ATP luminescence, 3 h | P55072; in the data active = inhibition above about 15%;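 also: 0% = DMSO vehicle and 100% = wells lacking enzyme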
PP5 inh – inhibitors of human protein phosphatase 5 (PP5); P53041; purified PP5c, OMFP substrate fluorescence; inhibition, % at 6.7 µM; 320,000 tested, 0.18% active; AID 1987;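 active = inhibition above the campaign's mean inhibition across all tested compounds plus 3 SD, cut at about 9.5% in these data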;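 also: 0% = DMSO only and 100% = 100 µM cantharidin control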
PKD1 kinase inh – PKD1 (human) kinase inhibition; Q15139; PKD1 kinase fluorescence polarization assay; inhibition, % (test concentration not listed); 200,000 tested, 0.056% active; AID 797; in the data active = inhibition above about 50%
Hsp70 act – Hsp70 transcriptional activation, primary screen; HeLa Hsp70 promoter luciferase reporter, luminescence; scaled: vehicle 0, proteasome-inhibitor control 100%; activation, % at 10 µM; 200,000 tested, 0.04% active;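 active = activation above the mean across all tested compounds plus 3 SD, cutoff set per campaign, cut at about 5.5% in these data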;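 also: 100% = MG132 at 30 µM as the positive control and 0% = DMSO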
PP1 inh – PP1-alpha (human) inhibition in PP5 counter-screen | 320,000 tested, 0.9% active | inhibition, % at 6.7 µM | purified PP1alpha, OMFP fluorescence | P62136;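 active = inhibition above the mean inhibition of all tested compounds plus 3 SD, computed separately for each screening campaign, cut at about 15% in these data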
Target sequence (P62136 whole entry, looked up): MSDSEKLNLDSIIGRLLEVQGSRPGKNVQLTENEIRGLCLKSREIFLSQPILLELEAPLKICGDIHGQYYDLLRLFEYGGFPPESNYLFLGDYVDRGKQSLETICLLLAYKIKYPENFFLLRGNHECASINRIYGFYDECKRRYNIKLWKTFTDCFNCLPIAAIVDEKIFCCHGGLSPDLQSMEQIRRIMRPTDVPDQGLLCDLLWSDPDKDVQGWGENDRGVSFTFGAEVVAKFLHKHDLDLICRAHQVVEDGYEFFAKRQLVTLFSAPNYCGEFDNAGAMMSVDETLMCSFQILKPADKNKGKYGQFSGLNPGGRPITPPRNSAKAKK
RBBP9 inhibitor – inhibitors of human serine hydrolase RBBP9; recombinant RBBP9, FP-Rh probe fluorescence polarization; 220,000 tested, 0.2% active; inhibition, % at 7.94 µM;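 active = inhibition above the campaign mean of all tested compounds plus 3 SD, cut at about 14% in these data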;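 also: plate controls were DMSO wells with RBBP9 for no effect and wells lacking RBBP9 protein for full effect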
Target sequence (O75884 whole entry, looked up): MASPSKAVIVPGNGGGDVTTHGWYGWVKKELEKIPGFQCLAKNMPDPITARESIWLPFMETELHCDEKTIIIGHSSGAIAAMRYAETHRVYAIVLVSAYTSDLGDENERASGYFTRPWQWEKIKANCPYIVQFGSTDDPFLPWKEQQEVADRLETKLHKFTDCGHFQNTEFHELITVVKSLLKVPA
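Assay system: recombinant human RBBP9; Reagent: Serine-hydrolase probe FP-Rh, 375 nM pre-mixing; Doses: 7.94 µM single dose, 0.794% DMSO; Incubation: 30 min then 45 min, 25 °C; Detection: fluorescence polarization (mP), excitation 525 nm, emission 598 nm; Evaluation: percent inhibition from mP, scaled between DMSO and no-protein wells.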
p97 inh conf – confirmation of human p97 ATPase inhibitors. 760 tested, 44% active. inhibition, % at 8 µM. shares compounds with p97 inhibitor. recombinant p97 ATPase, Kinase-Glo ATP luminescence;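 active = percent inhibition of p97 ATPase above a set limit, the primary screen's mean plus 3 SD, cut at about 15% in these data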;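 also: 0% = DMSO wells and 100% = wells lacking p97 protein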
Active calls of the source: *; . = not tested or not shown. Most compounds without a hit are left out; they make up all but 1.5% or so of the library.

SMILES | p97 inhibitor | PP5 inh | PKD1 kinase inh | Hsp70 act | PP1 inh | RBBP9 inhibitor | p97 inh conf
Nc1cccnc1Sc1cccc(Cl)c1 | 1.9 | -2.5 | 7.9 | -0.3 | -2.4 | -9.9 | .
COc1cc(/C=C2\C(=O)N(CCC#N)N=C2C)ccc1OCC(=O)Nc1ccccc1 | 28.5* | 1.1 | -5.7 | -0.2 | 1.2 | 7.5 | 3.9
Cc1cc(/C=C(/C#N)c2nc3ccccc3[nH]2)c(C)n1-c1cc(C(=O)O)cc(C(=O)O)c1 | 16.8* | . | 8.6 | -0.4 | . | -3.5 | 14.2
CSc1nsc2nc(=O)c(/C=C3\C(C)=Nc4ccccc43)c(N)n12 | 21.0* | . | -2.7 | 0.1 | . | -5.5 | 38.2*
O=C1NC(=O)/C(=C/c2cccc(O)c2)N1 | 19.1* | 0.1 | . | . | -1.1 | -1.6 | 14.1
Cc1cccc(C)c1NC(=O)CNC(=O)c1ccc(N2CCCC2)c([N+](=O)[O-])c1 | . | -0.9 | . | . | -4.0 | . | .
Cc1cc2c(N)cccc2nn1 | 31.8* | 0.3 | -3.3 | -0.2 | 0.7 | 4.3 | 9.2
Cc1c(C(=O)c2no[n+]([O-])c2C(=O)c2cnn(C)c2C)cnn1C | 33.8* | 2.9 | -3.1 | -0.4 | -5.1 | -11.2 | 36.2*
CCc1c(O)nc(SCC(=O)Nc2nc3ccccc3s2)n(C2CCCCC2)c1=O | 3.7 | -0.3 | . | . | 2.2 | 0.7 | .
Nc1c(/C=C2\C=Nc3ccccc32)c(=O)nc2sc(CC(=O)N3CCOCC3)nn12 | . | 0.9 | . | . | -1.5 | . | .
O=C(NNc1c2ccccc2nc2ccccc12)c1ccc(O)cc1O | 34.7* | 1.8 | 16.3 | -0.1 | -0.4 | -1.4 | 38.0*
COc1ccc(/C=N/N(C)c2cc(=O)n(C)c(=O)[nH]2)cc1OC | 18.2* | 3.9 | 9.8 | 0.2 | 2.2 | -8.2 | 5.0
Cc1ccc(S(=O)(=O)N(C)c2ccc(OCC(=O)Nc3cccc(-n4cnnn4)c3C)cc2)cc1 | 10.2 | 2.3 | . | . | 3.7 | -6.5 | .
COc1ccccc1NC(=O)CON=C(N)CC(=O)NC1CCCCC1 | . | 2.7 | . | . | 1.6 | . | .
CC(=O)Oc1cc2c3c(c1)/C(=C1/SC(=S)NC1=O)C(=O)N3C(C)(C)C=C2C | 25.4* | 4.3 | . | . | 8.8 | 5.3 | 44.7*
O=C(NNC(=S)NC(=O)c1cccnc1)c1ccc(F)cc1 | 15.2* | 0.0 | . | . | -5.1 | -7.2 | 8.7
CN=c1scc(C)n1/N=C/c1ccc(O)cc1 | 1.8 | -1.1 | -4.5 | 0.0 | -3.2 | -3.6 | .
COc1ccc2c(C(=O)CCl)c[nH]c2c1 | 35.6* | -3.3 | . | . | -5.6 | 0.5 | 42.8*
CN=C(N)NC(=O)Nc1c(C)cccc1C | 14.9* | -0.1 | . | . | -2.4 | -8.5 | 7.1
COc1ccc(OC)c(CCNC(=O)CCCc2nnc3n(C)c(=O)c4sccc4n23)c1 | . | 1.7 | . | . | 4.9 | . | .
CCC(=O)Nc1cccc(-c2cn3ccsc3n2)c1 | 15.2* | 0.8 | 2.9 | -0.2 | -3.0 | -2.8 | 10.4
O=C(CC1(O)C(=O)c2ccccc2C1=O)c1ccccc1 | 7.5 | -2.9 | -3.2 | -0.5 | -13.3 | 8.9 | .
O=C(O)COc1ccccc1/C=N/NC(=O)CSc1nnc(SCc2ccc(Cl)cc2)s1 | -0.6 | 2.6 | . | . | 0.4 | 1.4 | .
CC1=C(C(=O)Nc2ccccc2)C(c2cccs2)NC(=O)N1 (stereo unspecified) | 0.0 | -4.1 | -2.2 | 0.2 | -6.1 | -7.0 | .
CCn1cc(C(=O)O)c(=O)c2cc(F)c(N3CCN(C(=S)NC(=O)c4ccccc4Cl)CC3)cc21 | 6.8 | 0.6 | . | . | -1.1 | -9.6 | .
Cc1ccc(-c2nnc(NCc3nc4ccccc4[nH]3)c3ccccc23)cc1S(=O)(=O)N1CCOCC1 | 15.2* | 2.1 | 3.9 | -0.4 | 8.4 | -14.1 | 12.4
O=C(Nc1cccc(NC(=O)c2ccco2)c1)c1ccc2c(c1)OCCO2 | 16.8* | 2.8 | 6.4 | -0.3 | -2.1 | -7.0 | 4.8
N#Cc1ccc(CN2CCN(c3ccc(S(=O)(=O)N4CCCC4)cn3)CC2)cc1 | . | -2.4 | . | . | -0.5 | . | .
COc1ccc(C)cc1S(=O)(=O)N1CCN(c2ccccc2)CC1 | . | -0.1 | . | . | -0.5 | . | .
Clc1ccc(CSc2ccc(-c3cccnc3)nn2)cc1 | -8.3 | 1.4 | 2.4 | -0.4 | 5.7 | -8.9 | .
